{
  "source": "paper PMC7004521",
  "about": "(Cancer Science, 2019)",
  "test_system": "MET‐dysregulated advanced solid tumors",
  "experiment": "Best overall response according to investigator",
  "format": "in vivo, human",
  "summary_of_the_method": "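Patients with MET-dysregulated advanced solid tumours took oral twice-daily doses in 28-day cycles: 100–600 mg capsules or 400 mg tablets in escalation, and 600 mg capsules or 400 mg tablets in expansion. Tumours were assessed by CT, or by contrast MRI for GBM or when CT was contraindicated. Response was judged by the investigator per RECIST v1.0 (the ORR endpoint is defined per v1.1), or MacDonald criteria for GBM.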",
  "key": {"[1]": {"conditions": "dose‐expansion cohorts, N = 18 evaluable"}, "[2]": {"conditions": "escalation 400 mg bid tablet n=5"}, "[3]": {"conditions": "expansion RP2D gastric cancer n=9"}, "[4]": {"conditions": "expansion RP2D other indications n=18"}},
  "note": "Entries after “also recorded” stand apart in the source; their conditions may differ.",
  "data": [
    {"smiles": "CNC(=O)c1ccc(-c2cnc3ncc(Cc4ccc5ncccc5c4)n3n2)cc1F", "note": "[capmatinib]", "values": [
      {"measurement": "Best overall response: Complete response", "setting": "all escalations N=38", "value": "0 n (%)"},
      {"measurement": "Best overall response: Partial response", "setting": "all escalations N=38", "value": "0 n (%)"},
      {"measurement": "Best overall response: Progressive disease", "setting": "all escalations N=38", "value": "25 (66) n (%)"},
      {"measurement": "Best overall response: Unknown", "setting": "all escalations N=38", "value": "3 (5) n (%)"},
      {"measurement": "Best overall response: Complete response", "setting": "all expansions RP2D N=38", "value": "0 n (%)"},
      {"measurement": "Best overall response: Partial response", "setting": "all expansions RP2D N=38", "value": "0 n (%)"},
      {"measurement": "tumor shrinkage", "setting": "dose escalation, 450 mg bid capsule, colon cancer and HCC", "value": "tumor shrinkage was observed in two patients; also recorded: tumor shrinkage was observed for two patients"},
      {"measurement": "patients with best percentage change from baseline in sum of tumor diameters <0", "setting": "[1]", "value": 7, "unit": "n"},
      {"measurement": "patients with best percentage change from baseline in sum of tumor diameters >0", "setting": "[1]", "value": 11, "unit": "n"},
      {"measurement": "Best overall response: Complete response", "setting": "escalation 100 mg bid n=4", "value": "0 n (%)"},
      {"measurement": "Best overall response: Partial response", "setting": "escalation 100 mg bid n=4", "value": "0 n (%)"},
      {"measurement": "Best overall response: Progressive disease", "setting": "escalation 100 mg bid n=4", "value": "2 (50) n (%)"},
      {"measurement": "Best overall response: Stable disease", "setting": "escalation 100 mg bid n=4", "value": "2 (50) n (%)"},
      {"measurement": "Best overall response: Unknown", "setting": "escalation 100 mg bid n=4", "value": "0 n (%)"},
      {"measurement": "Best overall response: Complete response", "setting": "escalation 200 mg bid n=5", "value": "0 n (%)"},
      {"measurement": "Best overall response: Partial response", "setting": "escalation 200 mg bid n=5", "value": "0 n (%)"},
      {"measurement": "Best overall response: Progressive disease", "setting": "escalation 200 mg bid n=5", "value": "4 (80) n (%)"},
      {"measurement": "Best overall response: Stable disease", "setting": "escalation 200 mg bid n=5", "value": "1 (20) n (%)"},
      {"measurement": "Best overall response: Unknown", "setting": "escalation 200 mg bid n=5", "value": "0 n (%)"},
      {"measurement": "Best overall response: Complete response", "setting": "escalation 250 mg bid n=4", "value": "0 n (%)"},
      {"measurement": "Best overall response: Partial response", "setting": "escalation 250 mg bid n=4", "value": "0 n (%)"},
      {"measurement": "Best overall response: Stable disease", "setting": "escalation 250 mg bid n=4", "value": "1 (25) n (%)"},
      {"measurement": "Best overall response: Unknown", "setting": "escalation 250 mg bid n=4", "value": "1 (25) n (%)"},
      {"measurement": "Best overall response: Complete response", "setting": "escalation 350 mg bid n=3", "value": "0 n (%)"},
      {"measurement": "Best overall response: Partial response", "setting": "escalation 350 mg bid n=3", "value": "0 n (%)"},
      {"measurement": "Best overall response: Progressive disease", "setting": "escalation 350 mg bid n=3", "value": "2 (67) n (%)"},
      {"measurement": "Best overall response: Stable disease", "setting": "escalation 350 mg bid n=3", "value": "1 (33) n (%)"},
      {"measurement": "Best overall response: Unknown", "setting": "escalation 350 mg bid n=3", "value": "0 n (%)"},
      {"measurement": "Best overall response: Complete response", "setting": "[2]", "value": "0 n (%)"},
      {"measurement": "Best overall response: Partial response", "setting": "[2]", "value": "0 n (%)"},
      {"measurement": "Best overall response: Progressive disease", "setting": "[2]", "value": "3 (60) n (%)"},
      {"measurement": "Best overall response: Stable disease", "setting": "[2]", "value": "2 (40) n (%)"},
      {"measurement": "Best overall response: Unknown", "setting": "[2]", "value": "0 n (%)"},
      {"measurement": "Best overall response: Complete response", "setting": "escalation 450 mg bid n=9", "value": "0 n (%)"},
      {"measurement": "Best overall response: Partial response", "setting": "escalation 450 mg bid n=9", "value": "0 n (%)"},
      {"measurement": "Best overall response: Progressive disease", "setting": "escalation 450 mg bid n=9", "value": "6 (67) n (%)"},
      {"measurement": "Best overall response: Stable disease", "setting": "escalation 450 mg bid n=9", "value": "2 (22) n (%)"},
      {"measurement": "Best overall response: Unknown", "setting": "escalation 450 mg bid n=9", "value": "1 (11) n (%)"},
      {"measurement": "Best overall response: Complete response", "setting": "escalation 600 mg bid n=8", "value": "0 n (%)"},
      {"measurement": "Best overall response: Partial response", "setting": "escalation 600 mg bid n=8", "value": "0 n (%)"},
      {"measurement": "Best overall response: Progressive disease", "setting": "escalation 600 mg bid n=8", "value": "6 (75) n (%)"},
      {"measurement": "Best overall response: Stable disease", "setting": "escalation 600 mg bid n=8", "value": "1 (13) n (%)"},
      {"measurement": "Best overall response: Unknown", "setting": "escalation 600 mg bid n=8", "value": "1 (13) n (%)"},
      {"measurement": "Best overall response: Complete response", "setting": "expansion RP2D HCC n=11", "value": "0 n (%)"},
      {"measurement": "Best overall response: Partial response", "setting": "expansion RP2D HCC n=11", "value": "0 n (%)"},
      {"measurement": "Best overall response: Progressive disease", "setting": "expansion RP2D HCC n=11", "value": "1 (9.1) n (%)"},
      {"measurement": "Best overall response: Stable disease", "setting": "expansion RP2D HCC n=11", "value": "5 (46) n (%)"},
      {"measurement": "Best overall response: Unknown", "setting": "expansion RP2D HCC n=11", "value": "5 (46) n (%)"},
      {"measurement": "Best overall response: Complete response", "setting": "[3]", "value": "0 n (%)"},
      {"measurement": "Best overall response: Partial response", "setting": "[3]", "value": "0 n (%)"},
      {"measurement": "Best overall response: Progressive disease", "setting": "[3]", "value": "3 (33) n (%)"},
      {"measurement": "Best overall response: Stable disease", "setting": "[3]", "value": "2 (22) n (%)"},
      {"measurement": "Best overall response: Unknown", "setting": "[3]", "value": "4 (44) n (%)"},
      {"measurement": "Best overall response: Complete response", "setting": "[4]", "value": "0 n (%)"},
      {"measurement": "Best overall response: Partial response", "setting": "[4]", "value": "0 n (%)"},
      {"measurement": "Best overall response: Progressive disease", "setting": "[4]", "value": "9 (50) n (%)"},
      {"measurement": "Best overall response: Stable disease", "setting": "[4]", "value": "5 (28) n (%)"},
      {"measurement": "Best overall response: Unknown", "setting": "[4]", "value": "4 (22) n (%)"},
      {"measurement": "stable disease", "setting": "expansion, other advanced solid tumor types, five of 18 patients", "value": 28, "unit": "%"},
      {"measurement": "tumor reduction in patients with GCN ≥6", "setting": "expansion, two other solid tumor patients", "value": "substantial tumor reduction"}
    ]}
  ]
}
